Data taken from ChEMBL document CHEMBL1124676, “Hypoxia-selective antitumor agents. 2. Electronic effects of 4-substituents on the mechanisms of cytotoxicity and metabolic stability of nitracrine derivatives” (J Med Chem, 1989).

Columns and labels:
[1] = Hypersensitivity factor (HF) of IC50 (AA8) / IC50 (UV-4) of compound for repair deffective mutants; assay type: functional
Summary of the method: (§1)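 Miniassay: AA8, UV-4, UV-5 or EM-9 cells were seeded at 2 × 10^4 cells/mL in 24-well dishes. After 24 h, five 2-fold serial concentrations were added in duplicate and held 4 h at 37 °C. Cells were washed, grown 30 h more, trypsinized and counted electronically. IC50 is 50% of mean control cell density. HF = IC50(AA8)/IC50(mutant), mean ± SE of 2–4 experiments.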

[2] = Hypersensitivity factor (HF) of IC50 (AA8) / IC50 (EM-9) of compound for repair deffective mutants; assay type: functional; summary of the method: as §1
[3] = Hypersensitivity factor (HF) of IC50 (AA8) / IC50 (UV-5) of compound for repair deffective mutants; assay type: functional; summary of the method: as §1
[4] = Half life of extracellular bioactivity assessed by bioassay of culture supernatant against aerobic UV-4 cells; assay type: ADME, cell-based, Cricetulus griseus, UV4; settings: chinese hamster, aerobic UV-4 cell cultures (culture supernatant)
Summary of the method: (§2)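 Plateau-phase AA8 cells, 10^6 cells/mL, stirred suspension under 5% CO2 in air or N2. Supernatants sampled over time (spun 1300g × 1 min) and dilutions assayed against log-phase UV-4 (seeded 3 × 10^3 cells/mL, 24 h earlier), 4-day continuous exposure, methylene blue staining. Activity remaining = IC50 at time zero / apparent IC50; half-life and zero-time intercept from log-linear regression.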

[5] = Ratio of growth inhibition of compound to reduce cell density by 50% of AA8 cells under aerobic and hypoxic conditions (air/N2); assay type: functional, CHO-AA8
Summary of the method: (§3)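 Microassay: 200 AA8 or 300 UV-4 viable cells/well plus 5000 irradiated (35 Gy) AA8 feeder cells. Serial 2-fold drug dilutions added after 24 h. Plates held 18 h at 37 °C in chambers flushed with 5% CO2 in air or in N2 (with 1% H2, Pd catalyst). Then washed, grown 72-78 h, stained with methylene blue, A620−A405. IC50 vs 50% of control; three independent experiments.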

[6] = Ratio of growth inhibition of compound to reduce cell density by 50% of repair deffective mutant UV-4 cells in 96-well cultures under aerobic and hypoxic conditions (air/N2); assay type: functional; summary of the method: as §3
UV4 [7] = assay: Inhibitory concentration required to reduce cell density in UV-4 cells to 50% of controls (cells were exposed to compound for 4 days continuously); assay type: functional, cell-based; settings: Cricetulus griseus, UV4, 96 h
Summary of the method: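 UV-4 cells seeded at 3 × 10^3 cells/mL about 24 h before drug, exposed continuously for 4 days, then methylene blue staining. IC50 = concentration reducing absorbance to 50% of controls; six determinations.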

[8] = Extrapolated fraction of biological activity remaining at time zero of hypoxic AA8 suspension cultures; assay type: ADME; settings: hamster; summary of the method: as §2
[9] = Half life of extracellular bioactivity assessed by bioassay of culture supernatant against hypoxic UV-4 cells; assay type: ADME, cell-based, Cricetulus griseus, UV4; settings: chinese hamster, hypoxic UV-4 cell cultures (culture supernatant); summary of the method: as §2
[10] = Ratio for […], expressed as hypersensitivity factor under aerobic conditions; assay type: functional; summary of the method: as §3
CHO-AA8 [11] = assay: Inhibitory activity to reduce cell density by 50% of AA8 cells under aerobic conditions; assay type: functional, cell-based; settings: Cricetulus griseus; summary of the method: as §3
[12] = (§4) Extrapolated fraction of biological activity remaining at time zero of stirred aerobic AA8 suspension cultures; assay type: ADME; settings: hamster; summary of the method: as §2
UV4 [13] = assay: Inhibitory ativity to reduce cell density by 50% of repair deffective mutant UV-4 cells in 96-well cultures under aerobic conditions; assay type: functional, cell-based; settings: Cricetulus griseus; summary of the method: as §3
[14] = Total compound concentration in AA8 suspension cultures at zero time; assay type: ADME; settings: hamster
[15] = Half life of extracellular bioactivity assessed by bioassay of culture supernatant against aerobic UV-4 cells; No statistically significant trend with time; assay type: ADME, cell-based, Cricetulus griseus; settings: chinese hamster, uv4; summary of the method: as §2
CHO-AA8 [16] = assay: as §4; assay type: functional, Cricetulus griseus; summary of the method: as §2
[17] = Ratio for hypoxic AA8/ hypoxic UV-4, expressed as hypersensitivity factor under hypoxic conditions; assay type: functional; summary of the method: as §3

Compound: O=C(O)CCCc1ccc(N(CCCl)CCCl)cc1
- Ratio [1]: 43
- Ratio [2]: 0.69
- Ratio [3]: 1.4

Compound: CC(=O)OCCN(CCOC(C)=O)c1ccc([N+](=O)[O-])c2c(NCCCN(C)C)c3ccccc3nc12
- half-life [4]: 18 h
- Ratio [5]: 4.5
- Ratio [6]: 4.8
- IC50 (UV4 [7]): 3450 nM
- A0 [8]: 1.03
- half-life [9]: 8.4 h
- Ratio [10]: 4.8
- IC50 (CHO-AA8 [11]): 43000 nM
- A0 [12]: 1.11
- IC50 (UV4 [13]): 11600 nM

Compound: CN(C)CCCNc1c2ccccc2nc2c(N(C)C)ccc([N+](=O)[O-])c12
- half-life [4]: 4.8 h
- Ratio [5]: 3.3
- Ratio [6]: 2.3
- IC50 (UV4 [7]): 410 nM
- A0 [8]: 0.68
- half-life [9]: 2.3 h
- Ratio [10]: 2.1
- IC50 (CHO-AA8 [11]): 18900 nM
- A0 [12]: 0.78
- IC50 (UV4 [13]): 6200 nM

Compound: CCOS(C)(=O)=O [METHANESULFONIC ACID ETHYL ESTER]
- Ratio [1]: 1.3
- Ratio [2]: 6.3
- Ratio [3]: 1.2

Compound: COc1ccc([N+](=O)[O-])c2c(NCCCN(C)C)c3ccccc3nc12
- half-life [4]: 14 h
- Ratio [5]: 5.3
- Ratio [6]: 4.2
- IC50 (UV4 [7]): 14.5 nM
- CO [14]: 3 mM
- A0 [8]: 0.78
- half-life [9]: 5.2 h
- Ratio [10]: 7.8
- IC50 (CHO-AA8 [11]): 616 nM
- A0 [12]: 0.76
- IC50 (UV4 [13]): 63 nM

Compound: CN(C)CCCNc1c2ccccc2nc2c(N(CCO)CCO)ccc([N+](=O)[O-])c12
- IC50 (CHO-AA8 [11]): 62000 nM
- IC50 (UV4 [13]): 19400 nM

Compound: CN(C)CCCNc1c2ccccc2nc2c(Cl)ccc([N+](=O)[O-])c12
- half-life [4]: 4.3 h
- Ratio [5]: 3.7
- Ratio [6]: 4.9
- IC50 (UV4 [7]): 0.62 nM
- CO [14]: 0.04 mM
- A0 [8]: 0.56
- half-life [9]: 0.68 h
- Ratio [10]: 13
- IC50 (CHO-AA8 [11]): 33 nM
- A0 [12]: 0.79
- IC50 (UV4 [13]): 3.3 nM

Compound: Cc1ccc([N+](=O)[O-])c2c(NCCCN(C)C)c3ccccc3nc12
- Ratio [5]: 5
- Ratio [6]: 4.6
- IC50 (UV4 [7]): 1.65 nM
- CO [14]: 0.2 mM
- A0 [8]: 1.12
- half-life [9]: 0.99 h
- Ratio [10]: 9
- IC50 (CHO-AA8 [11]): 76 nM
- A0 [12]: 0.65
- T1/2 [15]: Not Active
- IC50 (UV4 [13]): 8 nM

Compound: CN(C)CCCNc1c2ccccc2nc2ccccc12
- Ratio [1]: 1.03
- Ratio [2]: 0.78
- Ratio [3]: 0.87

Compound: COc1cc(NS(C)(=O)=O)ccc1Nc1c2ccccc2nc2ccccc12
- Ratio [1]: 0.9
- Ratio [2]: 0.68
- Ratio [3]: 0.9

Compound: O=[N+]([O-])c1cc[n+]([O-])c2ccccc12 [4-NITROQUINOLINE-1-OXIDE]
- Ratio [1]: 17
- Ratio [2]: 0.8
- Ratio [3]: 16

Compound: COC(=O)c1ccc([N+](=O)[O-])c2c(NCCCN(C)C)c3ccccc3nc12
- Ratio [5]: 1.2
- Ratio [6]: 1.2
- IC50 (UV4 [7]): 590 nM
- CO [14]: 0.01 mM
- A0 [8]: 0.45
- half-life [9]: 3.9 h
- Ratio [10]: 1.5
- A0 (CHO-AA8 [16]): 0.47
- IC50 (CHO-AA8 [11]): 2900 nM
- Ratio [17]: 1.5
- T1/2 [15]: Not Active
- IC50 (UV4 [13]): 1950 nM

Compound: CO[C@@]12[C@H](COC(N)=O)C3=C(C(=O)C(C)=C(N)C3=O)N1C[C@@H]1N[C@@H]12
- Ratio [1]: 86
- Ratio [2]: 0.78
- Ratio [3]: 2.35

Compound: CN(C)CCCNc1c2ccccc2nc2c(F)ccc([N+](=O)[O-])c12
- half-life [4]: 0.91 h
- Ratio [5]: 1.3
- Ratio [6]: 1.4
- IC50 (UV4 [7]): 2 nM
- CO [14]: 0.1 mM
- A0 [8]: 0.84
- half-life [9]: 0.77 h
- Ratio [10]: 21
- IC50 (CHO-AA8 [11]): 250 nM
- A0 [12]: 0.64
- IC50 (UV4 [13]): 12 nM

Compound: CN(C)CCCNc1c2ccccc2nc2cccc([N+](=O)[O-])c12 [NITRACRINE]
- half-life [4]: 7.3 h
- Ratio [1]: 12.8
- Ratio [2]: 1.8
- Ratio [6]: 3.8
- Ratio [3]: 8
- IC50 (UV4 [7]): 0.66 nM
- CO [14]: 0.04 mM
- A0 [8]: 0.98
- half-life [9]: 0.84 h
- Ratio [10]: 14.9
- IC50 (CHO-AA8 [11]): 26.3 nM
- A0 [12]: 0.86
- IC50 (UV4 [13]): 2 nM
